According to the array DNA melting data of Ke et al. (doi:10.1101/2024.01.08.574731):

Experiments:
[1] = melting temperature; fluorescence melt of hairpins on a sequencing array, two-state fit, raised by 9.35 °C to match UV melts; conditions: sodium 0.088 M
Procedure, shortened: (§1)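 With Cy3 and quencher oligos annealed, library hairpins on a sequenced MiSeq flow cell were imaged for Cy3 fluorescence in 50 mM Na-HEPES pH 8.0, 25 mM NaCl, in 2.5 °C steps up to 60 °C. Melting temperature and folding enthalpy were derived from bootstrapped two-state fits of signals normalised to pre-quench Cy3 and to control constructs. Four replicates were combined by inverse variance, with fitted temperatures raised by 9.35 °C to match UV melts.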

[2] = folding enthalpy; higher = less favourable; fluorescence melt of hairpins on a sequencing array, two-state fit; conditions: sodium 0.088 M
Procedure, shortened: as §1

Sequence	Tm [1] [°C]	folding enthalpy [2] [kcal/mol]
GAGGCTGGAAACAGTCTC (((.(((....))).)))	52.6	-35.8
GAGGGAGCGAAAGCTCTC (((..(((....))))))	42.8	-9.38
GAGGGAGGAAACTCCCCC (.(((((....))))).)	41.9	-10.5
GAGGGCACGAAAGTGCTC (((..(((....))))))	44	-7.41
GAGGGCGAAAGCCCACTC ((((((....)))..)))	55.6	-10.6
GAGGGCGGAAACGCCCCC (.(((((....))))).)	45.8	-5.82
GAGGGGGAAACCCCTC ((((((....))))))	65.4	-30
GAGGGTGAAAACCCTC ((((((....))))))	64.2	-32.4
GAGGGTGGAAACACCCTC (((((((....)))))))	68.7	-35
GAGGGTGGAAACACTCTC (((.(((....))).)))	52.3	-29.9
GAGGGTGGAAACGCCCTC (((((.(....).)))))	57.6	-44.3
GAGGGTGGAAACGTCCTC ((((..(....)..))))	35.1	-23.9
GAGGTAGGAAACTATCTC (((.(((....))).)))	38.7	-26.6
GAGGTCGGAAACGATCTC (((.(((....))).)))	52.5	-43.8
GAGGTCGGAAACGGCTTC ((.(.((....)).).))	36.1	-20.5
GAGGTGAAAACCTC (((((....)))))	53.3	-22.7
GAGGTGCCGAAAGGCCTC (((..(((....))))))	37.5	-10.8
GAGGTGGCGAAAGCCCTC (((..(((....))))))	43.7	-14.4
GAGGTGGGAAACCATCTC (((.(((....))).)))	47.7	-31.3
GAGGTTGGAAACGACCTC (((((.(....).)))))	51.3	-34.4
GAGTAACGAAAGTTCCTC (((.(((....))).)))	38	-19.8
GAGTAAGAAATTACTC ((((((....))))))	40.1	-24.5
GAGTAAGGAAACCTACTC (((((.(....).)))))	33.2	-26.6

Sequence	Tm [1] [°C]	folding enthalpy [2] [kcal/mol]
GAGTAAGGAAACTCACTC ((((.((....)).))))	24.8	-14.8
GAGTACGGAAACGCACTC ((((.((....)).))))	45.3	-31.6
GAGTACGGAAACGTATTC ((.((((....)))).))	41.6	-24.4
GAGTACGGAAACGTGCTC (((.(((....))).)))	53.8	-48.9
GAGTATGGAAACATGCTC (((.(((....))).)))	46.8	-34.1
GAGTCACGAAAGTGTCTC (((.(((....))).)))	49.8	-30
GAGTCAGCGAAAGCTCTC (((..(((....))))))	30.1	-11.8
GAGTCAGGAAACTGACCC (.(((((....))))).)	40.5	-13.4
GAGTCAGGAAACTGACTC (((((((....)))))))	62.6	-37
GAGTCCGAAAGGACGCTC ((((((....)))..)))	64.2	-13.6
GAGTCCGAAAGGAGACTC ((((((....)))..)))	44.9	-21.9
GAGTCCGAAAGGAGCTC ((((((....))).)))	47.2	-22
GAGTCCGAAAGGATACTC ((((((....)))..)))	38.6	-17.9
GAGTCCGGAAACGGGCTC (((.(((....))).)))	63.3	-33
GAGTCGGGAAACCGATTC ((.((((....)))).))	47.7	-25
GAGTCGGGAAACCGGCTC (((.(((....))).)))	61.1	-33.3
GAGTCTGGAAACGGACTC (((((.(....).)))))	52.3	-40.4
GAGTGACGAAAGTCCCTC (((.(((....))).)))	45.1	-24.4
GAGTGAGGAAACTCATTC ((.((((....)))).))	38.5	-23.5
GAGTGCGAAAGCAGGCTC ((((((....)))..)))	48.3	-16.7
GAGTGCGGAAACGCATTC ((.((((....)))).))	51.9	-23.8
GAGTGGCGAAAGCCTCTC (((.(((....))).)))	53.6	-24.2
GAGTGTGCGAAAGCACTC (((..(((....))))))	37.8	-9.39

Sequence	Tm [1] [°C]	folding enthalpy [2] [kcal/mol]
GAGTGTGGAAACATACTC ((((.((....)).))))	45.9	-31.9
GAGTTACCGAAAGGTCTC (((..(((....))))))	29.4	-16.9
GAGTTACGAAAGTATCTC (((.(((....))).)))	41.4	-26
GAGTTAGGAAACTAGCTC (((.(((....))).)))	40.4	-28.9
GAGTTAGGAAACTGACTC ((((.((....)).))))	42.4	-36.6
GAGTTCGAAAGAACTC ((((((....))))))	66.2	-38
GAGTTCGCGAAAGCGCTC (((..(((....))))))	25.9	-6.78
GAGTTCGGAAACGAACCC (.(((((....))))).)	41.5	-13.3
GAGTTCGGAAACGAGTTC ((..(((....)))..))	30.7	-9.81
GAGTTCGGAAACGGACTC ((((.((....)).))))	52	-43.1
GAGTTGGGAAACCAGCTC (((.(((....))).)))	48.9	-34.7
GAGTTGGGAAACTAACTC (((((.(....).)))))	43.6	-31
GAGTTTCCGAAAGGACTC (((..(((....))))))	30	-13.3
GAGTTTGGAAACGAACTC (((((.(....).)))))	47.1	-36.2
GATAAAGAAATTTATC ((((((....))))))	27.6	-15.9
GATAAAGGAAACTTTGTC ((.((((....)))).))	32.2	-14.1
GATAAGACGAAAGTCATC (((..(((....))))))	26.7	-15.2
GATAAGCCGAAAGGCATC (((..(((....))))))	32	-9.19
GATAATGGAAACATTACC (.(((((....))))).)	22.6	-9.26
GATACAGGAAACTGCATC (((.(((....))).)))	33.6	-28.4
GATACCACGAAAGTGATC (((..(((....))))))	21.2	-9.05
GATACCCGAAAGGGGATC (((.(((....))).)))	60	-30.2
GATACCGAAAGGTAAATC ((((((....)))..)))	28.7	-13.5

Sequence	Tm [1] [°C]	folding enthalpy [2] [kcal/mol]
GATACCGAAAGGTAATC ((((((....))).)))	39	-18.9
GATACCGAAAGGTAGATC ((((((....)))..)))	44.6	-18.3
GATACGGAAACGTATC ((((((....))))))	54	-43.6
GATACTGAAAAGTATC ((((((....))))))	48.5	-40.9
GATAGACGAAAGTCAATC (((.(((....))).)))	41.2	-22.5
GATAGACGAAAGTCATC (((.(((....))))))	38.4	-15.4
GATAGAGGAAACTCTATC (((((((....)))))))	50.2	-42
GATAGCACGAAAGTGATC (((..(((....))))))	28.4	-9.8
GATAGCCGAAAGGCGATC (((.(((....))).)))	58.8	-17.9
GATAGCGAAAGCTAGATC ((((((....)))..)))	45.2	-15.4
GATAGCGAAAGCTCATC ((((((....))).)))	36.5	-13.3
GATAGCGAAAGCTGAATC ((((((....)))..)))	27	-10.9
GATAGCGAAAGCTGTATC ((((((....)))..)))	31.9	-12.8
GATAGCGAAAGCTTAATC ((((((....)))..)))	25.3	-10.8
GATAGGCCGAAAGGCATC (((..(((....))))))	30.3	-9.82
GATAGTGGAAACACTATC (((((((....)))))))	54.5	-47.2
GATAGTGGAAACATTATC ((((.((....)).))))	31	-18.4
GATATAGGAAACTATATC (((((((....)))))))	45.5	-33.4
GATATAGGAAACTATGTC ((.((((....)))).))	33.5	-21.8
GATATCACGAAAGTGATC (((..(((....))))))	39.4	-9.68
GATATCCGAAAGGAAATC (((.(((....))).)))	37.1	-27.2
GATATCCGAAAGGACATC (((.(((....))).)))	38.9	-22
